According to ChEMBL document CHEMBL1132312, “Conformationally constrained butyrophenones with mixed dopaminergic (D(2)) and serotoninergic (5-HT(2A), 5-HT(2C)) affinities: synthesis, pharmacology, 3D-QSAR, and molecular modeling of (aminoalkyl)benzo- and -thienocycloalkanones as putative atypical antipsychotics” (J Med Chem, 1999):

Assays:
D(1A) dopamine receptor [1] = target: T1, D(1A) dopamine receptor (Rattus norvegicus, UniProt P18901); assay: In vitro ability to displace [3H]SCH-23390 binding from Dopamine receptor D1 in rat striatal membrane.; format: cell membranes
T1 sequence (P18901 whole entry): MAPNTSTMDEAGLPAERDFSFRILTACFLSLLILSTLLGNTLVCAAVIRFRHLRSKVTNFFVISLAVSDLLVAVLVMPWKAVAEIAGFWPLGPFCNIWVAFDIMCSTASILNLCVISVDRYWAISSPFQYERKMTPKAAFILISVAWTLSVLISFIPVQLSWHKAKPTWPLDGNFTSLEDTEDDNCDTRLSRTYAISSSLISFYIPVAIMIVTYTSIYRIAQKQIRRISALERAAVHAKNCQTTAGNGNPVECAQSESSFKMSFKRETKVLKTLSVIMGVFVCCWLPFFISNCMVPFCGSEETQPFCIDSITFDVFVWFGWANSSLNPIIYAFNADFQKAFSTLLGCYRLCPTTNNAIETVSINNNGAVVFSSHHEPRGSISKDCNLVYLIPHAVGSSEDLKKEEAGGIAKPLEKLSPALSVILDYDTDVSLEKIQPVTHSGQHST
Method in brief: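 Striatal membranes from male Sprague-Dawley rats, washed in Tris-HCl with 5 mM EDTA. Resuspended at 1.00 mg wet weight/750 µL in 50 mM Tris-HCl pH 7.4 with 120 mM NaCl, 5 mM KCl, 2 mM CaCl2 and 1 mM MgCl2. [3H]SCH23390 competition in duplicate, 15 min at 37 °C, filtered. Nonspecific binding defined with 1 µM final SCH23390. Ki = IC50/(1 + D/Kd).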

Mus musculus [2] = assay: In vivo Antipsychotic activity was quantified by induction of catalepsy in mice; format: functional
Method in brief: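 Male CD1 mice, 27 ± 3 g, 6-12 per group, tested 30 min after dosing. Forepaws placed on one horizontal wire, hindpaws on another 6 cm away and 2 cm lower. Holding the posture for more than 30 s scored as catalepsy. ED50 by Litchfield-Wilcoxon.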

Mus musculus [3] = assay: In vivo Antipsychotic activity was quantified by inhibition of apomorphine-induced climbing(CL 95%) by mice; format: functional
Method in brief: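 Male CD1 mice given test drug or vehicle, then 2 mg/kg apomorphine 30 min later. Housed singly in wire cylinders; 6 per dose, 12 controls. Climbing scored 0-2 every 10 min over 30 min. Scores at 20 and 30 min summed and averaged per group. ED50 from nonlinear curve fitting.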

[4] = pA2 value was evaluated by measuring the inhibition of the 5-HT-induced contraction of rat aorta.; format: functional, tissue-based
Method in brief: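 Thoracic aorta rings, denuded, from male 250-350-g Sprague-Dawley rats. Isometric force recorded after 60 min equilibration under 2 g load, then sensitized with 10 µM 5-HT for 8 min.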

[5] = target: T2, 5-hydroxytryptamine receptor 2A (Rattus norvegicus, UniProt P14842); assay: In vitro ability to displace [3H]ketanserin binding from 5-hydroxytryptamine 2A receptor in rat membrane.
T2 sequence (P14842 whole entry): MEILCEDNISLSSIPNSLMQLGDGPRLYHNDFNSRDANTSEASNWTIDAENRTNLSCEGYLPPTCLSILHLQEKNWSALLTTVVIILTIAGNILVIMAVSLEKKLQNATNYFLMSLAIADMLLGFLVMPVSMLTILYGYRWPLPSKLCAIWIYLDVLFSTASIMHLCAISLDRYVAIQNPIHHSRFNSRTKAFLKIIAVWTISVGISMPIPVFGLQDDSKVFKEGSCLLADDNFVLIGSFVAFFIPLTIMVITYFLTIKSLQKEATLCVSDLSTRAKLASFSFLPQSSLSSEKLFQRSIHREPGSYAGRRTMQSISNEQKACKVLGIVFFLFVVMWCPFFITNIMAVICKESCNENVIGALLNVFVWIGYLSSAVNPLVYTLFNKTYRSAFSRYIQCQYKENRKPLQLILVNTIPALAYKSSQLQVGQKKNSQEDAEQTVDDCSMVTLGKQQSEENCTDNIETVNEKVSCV

D(1A) dopamine receptor [6] = target: T1, D(1A) dopamine receptor; assay: In vitro ability to displace [3H]SCH-23390 binding from Dopamine 1 (D1) receptor in rat striatal membrane.; format: cell membranes
[7] = target: T2, 5-hydroxytryptamine receptor 2A; assay: Compound was tested in vitro for its binding affinity towards 5-hydroxytryptamine 2A receptor from rat frontal cortex using [3H]-ketanserin as radioligand; format: tissue-based
Method in brief: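 Frontal cortex from male 200-250-g Sprague-Dawley rats, homogenized in 0.32 M sucrose, then washed. Pellet incubated 15 min at 37 °C to strip endogenous 5-HT. Assay buffer Tris-HCl pH 8.07 with 4 mM CaCl2 and 0.1% ascorbic acid. [3H]ketanserin competition run in triplicate, 30 min at 37 °C, with GF/C filtration. Nonspecific binding defined with methysergide. Ki = IC50/(1 + D/Kd), with Kd taken from saturation binding.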

SMILES | Ki (D(1A) dopamine receptor [1]) | ED50 (Mus musculus [2]) | ED50 (Mus musculus [3]) | pA2 [4] | Ki [5] | Ki (D(1A) dopamine receptor [6]) | Ki [7]
O=C(CCCN1CCN(CCC2Cc3sccc3C2=O)CC1)c1ccc(F)cc1 (stereo unspecified) | 324 nM | > 15 mg/kg | 3.34 mg/kg | 7.63 | 42.7 nM | – | –
O=C(O)C(=O)O.O=C(c1ccc(F)cc1)C1CCN(CCC2Cc3sccc3C2=O)CC1 (stereo unspecified) | 2510 nM | > 16 mg/kg | 65 mg/kg | 8.92 | 7.08 nM | – | –
COc1ccccc1N1CCN(CCC2CCc3sccc3C2=O)CC1.Cl (stereo unspecified) | – | > 8 mg/kg | > 8 mg/kg | 6.95 | 145 nM | 5370 nM | –
Cl.O=C1CC(CN2CCC(c3noc4cc(F)ccc34)CC2)Cc2sccc21 (stereo unspecified) | – | > 8 mg/kg | 1.46 mg/kg | 9.13 | 4.68 nM | 129 nM | –
Cl.O=C(c1ccc(F)cc1)C1CCN(CCC2CCc3sccc3C2=O)CC1 (stereo unspecified) | 1380 nM | > 4 mg/kg | 2.03 mg/kg | 9.02 | 1.45 nM | – | –
Cc1nc2n(c(=O)c1CCN1CCC(c3noc4cc(F)ccc34)CC1)CCCC2 [RISPERIDONE] | – | > 2 mg/kg | 0.09 mg/kg | – | – | – | –
O=C(c1ccc(F)cc1)C1CCN(CCC2Cc3ccccc3C2=O)CC1 (stereo unspecified) | – | – | – | 8.12 | – | – | –
O=C(CCCN1CCC(O)(c2ccc(Cl)cc2)CC1)c1ccc(F)cc1 [HALOPERIDOL] | – | 0.67 mg/kg | 0.14 mg/kg | – | – | – | –
Cl.O=C(c1ccc(F)cc1)C1CCN(CCC2CCc3ccsc3C2=O)CC1 (stereo unspecified) | – | > 4 mg/kg | 1.98 mg/kg | – | 11.2 nM | 562 nM | –
O=C(CCCN1CCN(CCC2Cc3ccccc3C2=O)CC1)c1ccc(F)cc1 (stereo unspecified) | – | – | – | 7.3 | 123 nM | 1320 nM | –
O=C(c1ccc(F)cc1)C1CCN(CCC2CCc3ccccc3C2=O)CC1 (stereo unspecified) | – | – | – | 7.47 | – | – | –
COc1ccccc1N1CCN(CC2CC(=O)c3ccccc3C2)CC1 (stereo unspecified) | – | – | – | 6.48 | 513 nM | – | –
Cl.O=C1c2sccc2CCC1CCN1CCC(c2noc3cc(F)ccc23)CC1 (stereo unspecified) | – | > 2 mg/kg | 0.5 mg/kg | – | 6.76 nM | 135 nM | –
O=C(CCCN1CCN(CCC2CCc3ccccc3C2=O)CC1)c1ccc(F)cc1 (stereo unspecified) | – | – | – | 7.35 | 72.4 nM | 1350 nM | –
O=C(c1ccc(F)cc1)C1CCN(CCC2CCCc3ccccc3C2=O)CC1 (stereo unspecified) | – | – | – | 6.75 | 13.2 nM | – | –
Cl.O=C1c2ccsc2CC1CCN1CCC(c2noc3cc(F)ccc23)CC1 (stereo unspecified) | 126 nM | > 20 mg/kg | 0.47 mg/kg | – | 1.74 nM | – | –
Cl.O=C1CC(CN2CCC(C(=O)c3ccc(F)cc3)CC2)Cc2sccc21 (stereo unspecified) | – | > 16 mg/kg | 1.25 mg/kg | 7.82 | 57.5 nM | 427 nM | –
COc1ccccc1N1CCN(CCC2CCc3ccccc3C2=O)CC1 (stereo unspecified) | 1480 nM | – | – | 6.72 | 40.7 nM | – | –
Cl.O=C1CC(CN2CCC(C(=O)c3ccc(F)cc3)CC2)c2ccccc21 (stereo unspecified) | 1550 nM | > 4 mg/kg | > 7 mg/kg | 8.13 | 26.3 nM | – | –
Cl.O=C1c2ccsc2CCC1CCN1CCC(c2noc3cc(F)ccc23)CC1 (stereo unspecified) | – | > 2 mg/kg | 0.79 mg/kg | 9.87 | – | 295 nM | 2.75 nM
Cl.O=C(CCCN1CCN(CC2CC(=O)c3ccccc32)CC1)c1ccc(F)cc1 (stereo unspecified) | 7080 nM | > 8 mg/kg | > 8 mg/kg | 7.2 | 45.7 nM | – | –
Cl.O=C(CCCN1CCN(CCC2CCc3sccc3C2=O)CC1)c1ccc(F)cc1 (stereo unspecified) | – | > 15 mg/kg | > 15 mg/kg | 6.83 | – | 3090 nM | 288 nM
O=C1CC(CN2CCC(C(=O)c3ccc(F)cc3)CC2)Cc2ccccc21 (stereo unspecified) | – | – | – | 7.86 | – | – | –
COc1ccccc1N1CCN(CC2CC(=O)c3ccsc3C2)CC1.Cl (stereo unspecified) | – | > 8 mg/kg | > 8 mg/kg | 5.9 | 1510 nM | > 10000 nM | –
Cl.O=C(CCCN1CCN(CC2CC(=O)c3ccsc3C2)CC1)c1ccc(F)cc1 (stereo unspecified) | – | > 2 mg/kg | > 8 mg/kg | 7.79 | 107 nM | 1350 nM | –
COc1ccccc1N1CCN(CC2CC(=O)c3ccccc32)CC1.Cl (stereo unspecified) | 3720 nM | > 8 mg/kg | > 8 mg/kg | 6.21 | 891 nM | – | –
CN1CCN(C2=Nc3cc(Cl)ccc3Nc3ccccc32)CC1 [CLOZAPINE] | – | > 50 mg/kg | 2.21 mg/kg | – | – | – | –
O=C(CCCN1CCN(CC2CC(=O)c3ccccc3C2)CC1)c1ccc(F)cc1 (stereo unspecified) | – | – | – | 7.27 | 17.8 nM | – | –
